Measured values gathered from unrelated publications.
Compare with care: the assays were run in different laboratories.
Target: Serine/threonine-protein kinase PLK1 (PLK1, Homo sapiens, UniProt P53350)

SMILES | observed | action | method | cells | concentration | measurement | result
FC(F)(F)Oc1cccc(-c2cnc3ccc(-c4ccncc4)nn23)c1 | enzyme activity | inhibitor | radiometric |  | 1 µM | activity vs control | 93%
Cc1cc(NC(=O)c2cccc(S(F)(F)(F)(F)F)c2)cc(-n2ccn3nc(-c4cccnc4)cc23)c1 | cell-free assay |  | competition with immobilised ligand |  | 1 µM | remaining binding | 95.3%
COc1cc(Nc2cnc(C#N)c(O[C@H](C)CN(C)C)n2)ncc1-c1cnn(C)c1 | enzyme activity | inhibitor | radiometric |  | 1 µM | remaining activity | 88%
C=CC(=O)Nc1cc(Nc2nccc(Nc3cc(Cl)c(F)cc3C(C)(C)O)n2)c(OC)cc1N1CC[C@@H](N(C)C)C1 | enzyme activity | inhibitor |  |  | 1 µM | inhibition | 11%
Nc1ncnc2occ(-c3ccc(NC(=O)Nc4cc(C(F)(F)F)ccc4F)cc3)c12 | cell-free assay | inhibitor |  |  | 20 µM | remaining signal | 100%
CN(c1ccnc(CNc2nc(Nc3ccc4c(c3)CC(=O)N4)ncc2C(F)(F)F)n1)S(C)(=O)=O | cell-free assay |  | competition with immobilised ligand |  | 1 µM | remaining binding | 7.6%
FC(F)c1nc2ccccc2n1-c1nc(N2CCOCC2)nc(N2CCOCC2)n1 | enzyme activity | inhibitor |  |  | 10 µM | remaining activity | 75%
CSc1nc(C)c(-c2ccnc(Nc3ccc(N4CCOCC4)cc3)c2)[nH]1 | enzyme activity | inhibitor |  |  | 10 µM | inhibition | 6.3%
COc1cc2ncnc(Nc3ccc(Oc4ccccc4)c(C)c3C)c2cc1OC | enzyme activity | inhibitor |  |  | 1 µM | inhibition | -1%
Cc1cc(NC(=O)c2cccc3cc(-c4cccc5[nH]nc(N)c45)ccc23)ccc1F | enzyme activity | inhibitor |  |  | 0.1 µM | activity vs control | 92%
O=C(O)[C@@H]1[C@@H](Cn2nnc3ccccc3c2=O)CC[C@H]1C(=O)c1ccc(OCCC2CCOCC2)cc1 | cell-free assay |  | competition with immobilised ligand |  | 1 µM | remaining binding | 80%
O=C(Nc1cnn(-c2csc(C(=O)NC3COC3)c2)c1)Nc1ccccc1Cl | enzyme activity | inhibitor |  |  | 5 µM | remaining activity | 97%
CCN1CCN(Cc2ccc(NC(=O)c3ccc(C)c(Oc4ccnc5[nH]ccc45)c3)cc2C(F)(F)F)CC1 | target engagement in cells | inhibitor | chemoproteomics | Huh-7 | 10 µM | inhibition | -35%
CNCc1ccccc1-c1csc([C@H](C)Nc2nc(C)nc3cc(OC)c(OC)cc23)c1 | cell-free assay |  | competition with immobilised ligand |  | 1 µM | remaining binding | 85%
CS(=O)(=O)Nc1cccc(-c2csc(NC(=O)CSc3nc4nccnc4c(=O)n3CCc3ccccc3)n2)c1 | enzyme activity | inhibitor |  |  | 10 µM | inhibition | 11%
Cc1cnc(NC2CCOCC2)nc1-n1cnc(C(=O)NC(CN)c2cc(F)cc(Cl)c2)c1 (stereo not drawn) | enzyme activity | inhibitor | radiometric |  | 1 µM | remaining activity | 103%
CN1CC(Oc2cnc(C#N)cc2-c2ccn3nc(NC(=O)C4CC4)cc3c2)C1 | enzyme activity | inhibitor |  |  | 1 µM | inhibition | 6%

SMILES | observed | action | method | cells | concentration | measurement | result
O=C(Nc1cnn(-c2csc(C(=O)NC3COC3)c2)c1)Nc1c(F)cccc1Cl | enzyme activity | inhibitor |  |  | 5 µM | remaining activity | 95.5%
CCN(CC)CCNC(=O)c1c(C)[nH]c(/C=C2\C(=O)Nc3ccc(F)cc32)c1C | cell-free assay |  |  |  | 0.5 µM | remaining signal | 96.4%
CCN(CC)c1ccc(C2=NNC(=O)CC2C)cc1[N+](=O)[O-] (stereo not drawn) | enzyme activity | inhibitor |  |  | 10 µM | remaining activity | 103%
Cc1[nH]c(/C=C2\C(=O)Nc3ccc(F)cc32)c(C)c1C(=O)N[C@H]1CCN(C(=O)N(C)C)C1 | enzyme activity | inhibitor |  |  | 0.1 µM | remaining activity | 126%
CC(C)(C)C(=O)c1sc(NC2CCCCC2)nc1N | enzyme activity | inhibitor |  |  | 10 µM | remaining activity | 93%
O=c1cc(N2CCOCC2)oc2c(-c3ccccc3)cccc12 | cell-free assay |  |  |  | 0.5 µM | remaining signal | 67.1%
Cc1c(NC(=O)c2cc(C(N)=O)nc3cc(F)ccc23)c(C(F)(F)F)nn1Cc1ccc(C(C)(C)C)cc1 | cell-free assay |  | competition with immobilised ligand |  | 1 µM | remaining binding | 99%
Nc1nc(NC2CCCCC2)sc1C(=O)c1ccccc1 | enzyme activity | inhibitor |  |  | 10 µM | remaining activity | 82%
O=C(Nc1cccnn1)N1CC(C/C=C/c2cncc(Oc3ccc(C(F)(F)F)cn3)n2)C1 | cell-free assay |  | competition with immobilised ligand |  | 1 µM | remaining binding | 87%
N#CCCc1ccc2c(c1)-c1[nH]c3ccc([N+](=O)[O-])cc3c1CC(=O)N2 | cell-free assay |  |  |  | 0.5 µM | remaining signal | 101%
Cn1c(=O)n(-c2ccc(C(C)(C)C#N)cc2)c2c3cc(-c4cnc5ccccc5c4)ccc3ncc21 | enzyme activity | inhibitor |  |  | 10 µM | remaining activity | 95%
CN(C)C1CCN(CC#Cc2nn(C3CCCC3)c3nc(NCc4ccccc4)ncc23)C1 (stereo not drawn) | enzyme activity | inhibitor | FRET |  | 0.1 µM | inhibition | -1%
Cc1cc(-n2nc(Cc3cc(F)cc(C(F)(F)F)c3)nc2C)ccc1C(N)=O | cell-free assay |  | competition with immobilised ligand |  | 1 µM | remaining binding | 100%
COc1cc(Nc2c(C#N)cnc3cc(OCCCN4CCN(C)CC4)c(OC)cc23)c(Cl)cc1Cl | cell-free assay |  |  |  | 0.5 µM | remaining signal | 93.8%
CC(C)CC(=O)N1CCc2nc(-c3ccc(Br)cc3)nc(N(C)Cc3ccccc3)c2C1 | cell-free assay |  | competition with immobilised ligand |  | 0.1 µM | remaining binding | 100%
Cc1ccc(C(=O)NCc2ccsc2)cc1C#Cc1cn(C(C)C)c2ncnc(N)c12 | enzyme activity | inhibitor |  |  | 1 µM | activity vs control | 105%
